Screening results: PubChem, Broad Institute
Only some compounds are listed: those with a hit (about 5.9% of all), similar ones and a draw of the others.
Pf Dd2 growth – inhibitors of Plasmodium falciparum Dd2 growth | hit rate 2.3% among 94,000 | activity change, % at 10 µM | P. falciparum Dd2 growth, SYBR Green, 72 h; hits give low values; in the data active means activity change below about -80%; inconclusive means no clear call, values can overlap the other calls
IDH1 R132H inh – inhibitors of human IDH1 R132H; IDH1 R132H reductase, diaphorase/resazurin fluorescence, 60 min; inhibition, % at 10 µM; hit rate 0.18% among 70,000; AID 624101; in the data active means inhibition above about 34%; inconclusive means no clear call, values can overlap the other calls; inactive means below about 11%;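 further: 0% = DMSO and 100% = no enzyme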
GASC1 inh – inhibitors of human demethylase GASC-1 KDM4C | GST-KDM4C 2-372, H3K9me3 peptide, LANCE TR-FRET | Q9H3R0 | AID 720574 | hit rate 0.15% among 96,000 | inhibition, % at 12.5 µM;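 active means mean replicate inhibition above about 25%, with at least 55% of replicates also reaching it, limit read from the data, passing the limit was not always enough; inconclusive means only one of those two conditions met; inactive means neither condition met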
Target sequence (Q9H3R0 2-372 limits assumed): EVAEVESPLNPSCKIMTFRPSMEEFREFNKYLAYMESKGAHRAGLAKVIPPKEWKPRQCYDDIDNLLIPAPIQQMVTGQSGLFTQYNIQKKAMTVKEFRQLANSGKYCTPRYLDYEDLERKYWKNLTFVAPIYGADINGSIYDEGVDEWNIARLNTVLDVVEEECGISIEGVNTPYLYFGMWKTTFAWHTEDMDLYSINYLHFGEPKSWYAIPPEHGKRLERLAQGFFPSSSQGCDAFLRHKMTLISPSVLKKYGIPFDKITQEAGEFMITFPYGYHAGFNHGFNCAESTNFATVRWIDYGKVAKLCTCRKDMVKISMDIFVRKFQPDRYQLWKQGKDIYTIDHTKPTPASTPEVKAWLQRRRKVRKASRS
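Material: N-terminal GST-fused human GASC-1 (KDM4C) fragment, residues 2-372. Input: 10 nM enzyme. Incubation: enzyme reaction 30 min, then detection 60 min, both room temperature. Doses: one test concentration per compound. Read-out basis: inhibition from TR-FRET ratio decrease. Detection: LANCE TR-FRET, excitation 340 nm, emissions 618 and 671 nm.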
T cruzi growth-1 – blocks T. cruzi growth in NIH3T3 culture; T. cruzi beta-gal in NIH3T3, GalScreen luminescence, 90 h; inhibition, % at 8.34 µM; hit rate 5.9% among 77,000; AID 624255;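 active means mean inhibition above about 93%, with at least 55% of replicates each passing it, limit read from the data, passing the limit was not always enough; inconclusive means only one of those two conditions holds; inactive means neither condition holds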
T cruzi growth-2 – inhibitors of T. cruzi proliferation. shares compounds with T cruzi growth-1. T. cruzi beta-gal in NIH3T3, GalScreen luminescence, 90 h. inhibition, % at 8.35 µM. hit rate 72% among 5,600. AID 651739;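 active means mean replicate inhibition above about 95% and at least 55% of replicates individually reaching it, limit read from the data; inconclusive means only one of the two criteria is met; inactive means neither criterion is met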
T cruzi growth-3 – blocks T. cruzi growth in NIH3T3 host cells | shares compounds with T cruzi growth-1 | T. cruzi beta-gal in NIH3T3, GalScreen luminescence, 90 h | inhibition, % at 2.09 µM | hit rate 21% among 5,600;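 active means mean inhibition above about 95%, with at least 55% of replicates also reaching it, limit read from the data; inconclusive means meets just one of the two conditions; inactive means meets neither condition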;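 further: plate controls were neutral control median for no effect and positive control median for full effect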
NIH3T3 tox – NIH/3T3 (mouse) viability loss; shares compounds with T cruzi growth-1; NIH/3T3 viability, CellTiter-Glo ATP luminescence, 90 h; cytotoxicity (signal decrease), % at 8.35 µM; hit rate 14% among 5,600; AID 651742;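 active means mean signal decrease across replicates above about 35% based on untreated-well scatter, with enough replicates individually passing, limit read from the data; inconclusive means no rule stated though some were filed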;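 further: 0% = median of neutral control wells and 100% = median of positive control wells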
3T3 cytotox 2 – kills mouse NIH/3T3 fibroblasts. inhibition, % at 24.9 µM. shares compounds with T cruzi growth-1. AID 651744. NIH/3T3 viability, CellTiter-Glo ATP luminescence, 90 h. hit rate 56% among 5,600;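 active means mean loss of cell viability signal at or above a set limit, and enough replicates individually reaching it; inconclusive means meets only the mean limit or only the replicate share; inactive means meets neither condition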;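 further: 0% = median of neutral control wells and 100% = median of positive control wells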
The depositor's hits bear a star; u = inconclusive; x = not tested or not shown.

SMILES	Pf Dd2 growth	IDH1 R132H inh	GASC1 inh	T cruzi growth-1	T cruzi growth-2	T cruzi growth-3	NIH3T3 tox	3T3 cytotox 2
CO[C@@H]1CN(C)C(=O)c2cc(NS(C)(=O)=O)ccc2OC[C@H](C)N(C(=O)CC2CC2)C[C@H]1C	10.7	0.5	0.0	24.7	x	x	x	x
C[C@@H]1CN([C@H](C)CO)C(=O)c2cccc(NC(=O)NC3CCCCC3)c2O[C@@H]1CN(C)Cc1ccc(-c2ccccc2)cc1	-33.8	x	-1.4	114.6*	101.5*	67.5	6.0	u
O=C(C[C@H]1C[C@@H]2c3cc(NC(=O)Nc4ccc(C(F)(F)F)cc4)ccc3O[C@@H]2[C@H](CO)O1)NCc1ccc(Cl)cc1	1.6	-0.4	0.0	u	107.7*	49.2	21.7	-3.6
O=C(C1CCC1)N1CCCCN2[C@H](CO)[C@@H](c3ccc(-c4ccncc4)cc3)[C@H]2C1	26.5	x	14.9	98.0*	100.0*	16.0	-7.5	5.1
CNC[C@@H]1OCCCC[C@H](C)Oc2ccc(NC(=O)CCC(F)(F)F)cc2C(=O)N([C@@H](C)CO)C[C@@H]1C	-11.9	6.3	0.8	97.7*	u	6.3	-31.2	18.8
COCC#Cc1ccc2c(c1)O[C@@H](CN(C)Cc1ccncc1)[C@H](C)CN([C@@H](C)CO)S2(=O)=O	-7.8	3.5	2.4	u	93.6	96.8*	2.0	65.0*
C[C@@H]1CCCCO[C@H](CN(C)Cc2ccc(C(F)(F)F)cc2)[C@@H](C)CN([C@H](C)CO)C(=O)c2cc(NS(=O)(=O)c3ccccc3)ccc2O1	-1.0	4.6	1.9	u	97.3*	-6.8	14.6	49.6*
CC(C)C#Cc1ccc([C@@H]2[C@@H](CO)N3CCCCN(C(=O)c4ccc5c(c4)OCO5)C[C@@H]23)cc1	-5.9	x	-0.1	84.2	x	x	x	x
O=S(=O)(c1ccccc1)N1CCCCN2[C@H](CO)[C@H](c3ccc(C#Cc4cccnc4)cc3)[C@@H]2C1	-62.7	x	0.3	102.4*	106.6*	67.7	8.3	35.0*
COc1ccc(S(=O)(=O)Nc2ccc3c(c2)C(=O)N([C@@H](C)CO)C[C@@H](C)[C@H](CN(C)Cc2ccc4c(c2)OCO4)OCCCC[C@H](C)O3)cc1	-52.5	0.2	0.0	100.0*	109.4*	-2.0	11.3	65.5*
CC(C)CC#Cc1ccc2c(c1)O[C@@H](CN(C)CC1CCOCC1)[C@H](C)CN([C@@H](C)CO)S2(=O)=O	-63.3	0.2	-2.1	107.1	x	x	x	x
COc1ccc(S(=O)(=O)N(C)C[C@H]2OCCCC[C@H](C)Oc3ccc(NC(=O)Nc4ccccc4)cc3C(=O)N([C@H](C)CO)C[C@H]2C)cc1	u	x	4.0	-12.0	x	x	x	x
COc1ccc(-c2ccc3c(c2)O[C@@H](CN(C)C(=O)c2ccccc2F)[C@H](C)CN([C@@H](C)CO)S3(=O)=O)cc1	-70.0	1.9	-5.2	110.0*	89.8	43.8	46.9*	78.6*
COc1ccc(S(=O)(=O)N(C)CC(=O)Nc2ccccc2Br)cc1C	x	0.4	x	x	x	x	x	x
C[C@H](CO)N1C[C@H](C)[C@H](CN(C)Cc2cccc(O)c2)OCc2ccccc2-c2c(n(C)c3ccccc23)C1=O	-9.9	x	x	x	x	x	x	x
O=C(CSc1nnc(-c2ccccc2F)n1-c1ccccc1)Nc1ccc2cn[nH]c2c1	x	-0.1	x	x	x	x	x	x
COc1ccccc1NC(=O)c1ccc(CSc2nnnn2-c2ccccc2)cc1	x	4.0	x	x	x	x	x	x
Cc1cnn(CCCNC(=O)NC23CC4CC(CC(C4)C2)C3)c1	x	0.7	x	x	x	x	x	x
C[C@H](CO)N1C[C@H](C)[C@H](CN(C)Cc2ccc3c(c2)OCO3)Oc2c(NC(=O)Nc3ccc(C(F)(F)F)cc3)cccc2C1=O	-20.4	0.4	-3.5	103.1*	107.9*	102.6*	15.4	103.5*
